# Data published in PubChem BioAssay AID624204 (Sanford-Burnham Center for Chemical Genomics, 2012).
# The campaign covered roughly 360,000 compounds. About 770 (0.21%) were called active.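 The calls were made as follows: active = inhibition at least 30% at 10 µM, raw YFP signal under a set limit, fluorescence ratio 0.5 to 1.5; inactive = the rest.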 For the sample, actives were picked, then their nearest neighbours and some compounds at random.
# Biological target: Sentrin-specific protease 1 (Homo sapiens) (UniProt Q9P0U3)
# Assay: blockers of SENP1 SUMO protease activity – biochemical, FRET, uHTS, primary screen (AID 624204);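 also: 0% = enzyme with DMSO and 100% = no enzyme wells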
# Settings: recombinant SENP1 catalytic domain, CyPet-SUMO1-YPet FRET cleavage; at 10 µM; stronger effect = higher value
# Procedure, shortened: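 Test system: recombinant human SENP1 catalytic domain, His6-tagged / Medium: pH 8 Tris buffer with EDTA, NaCl, BME, BSA, NP40, catalase / Also added: SUMO1 FRET substrate flanked by Cypet and Ypet, 25 nM / Times: 50 min reaction at room temperature / Signal: FRET, CFP and YFP emission / Control set: no-enzyme low control and enzyme-plus-DMSO high control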
# Chain of Sentrin-specific protease 1 (Homo sapiens) (Q9P0U3 419-644 limits assumed): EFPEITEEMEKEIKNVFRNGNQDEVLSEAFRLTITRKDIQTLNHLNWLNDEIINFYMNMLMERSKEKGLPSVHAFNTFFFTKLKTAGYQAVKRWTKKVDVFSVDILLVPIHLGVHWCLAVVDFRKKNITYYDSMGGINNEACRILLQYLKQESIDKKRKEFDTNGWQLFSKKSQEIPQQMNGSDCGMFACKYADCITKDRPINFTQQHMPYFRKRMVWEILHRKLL
row,SMILES,inhibition
1,CCCn1c(=O)c2ccccc2n2c(SCC(=O)/C(C#N)=C(\C)N)nnc12,-2.1% (inactive)
2,Cc1ccc(C(=O)N/N=C\c2cc(Br)c(Br)o2)cn1,41.1% (active)
3,N/C(=N\OC(=O)CCc1ccccc1)c1ccc(Cl)cc1,4.15% (inactive)
4,O=C1C2C3C=CC(C4CC34)C2C(=O)N1/N=C/c1ccc(-c2ccccc2[N+](=O)[O-])o1 (stereo not given),-25.8% (inactive)
5,COc1ccccc1-c1noc(CSc2nc(C)cc(=O)[nH]2)n1,0.334% (inactive)
6,COc1cccc(CNC(=O)C2CCCN(S(=O)(=O)N3CC(C)CC(C)C3)C2)c1 (stereo not given),-0.397% (inactive)
7,CC(C)NC(=O)C1(C)CCCCCN1C(=O)c1ccc(-c2ccccc2)cc1 (stereo not given),0.518% (inactive)
8,O=C(NC1CCCCC1)C1CC(=O)N(CCc2ccccc2)C1 (stereo not given),1.46% (inactive)
9,O=C(Cn1cnc2ccccc21)Nc1ccccc1-c1ccccc1,2.05% (inactive)
10,COc1ccc2c(c1)c(=O)c(C(=O)c1ccc(Cl)cc1)cn2CC(=O)Nc1ccc(F)cc1,-1.49% (inactive)
11,CC(C)n1cnc2c(NCc3ccccc3)cc(OCC3CCN(C)CC3)cc21,-28.3% (inactive)
12,CCOc1ccc(NS(=O)(=O)c2ccc(C(=O)NCC(c3ccccc3OC)N3CCCC3)cc2)cc1 (stereo not given),-1.55% (inactive)
13,COc1ccc(N2CCC(N3CCN(C)C(CCO)C3)CC2)cc1 (stereo not given),-1.06% (inactive)
14,Cn1c(N)cc(=O)n(C)c1=S,-0.927% (inactive)
15,CCOc1ccc(OCC(=O)OC(C)C(=O)NC2CCCCC2C)cc1 (stereo not given),0.477% (inactive)
16,O=C(O)CCCC(=O)N1N=C(c2ccco2)CC1c1ccco1 (stereo not given),0.794% (inactive)
17,COC(CNC(=O)Cn1ncc2ccsc2c1=O)OC,2.87% (inactive)
18,Fc1cccc(Cc2c(-c3ccc(Cl)cc3)nc3ccc(Cl)cn23)c1,9.99% (inactive)
19,COC(=O)N/N=C/c1c[n+]([O-])c2ccccc2[n+]1[O-],58.5% (active)
20,O=C(Nc1ccc2c(c1)OCCO2)C1c2ccccc2OCC(=O)N1Cc1ccccn1 (stereo not given),-6.74% (inactive)
21,COc1ccc(N2C(=O)C3C(C2=O)C(C(=O)c2ccccc2)N2CCCC32)cc1 (stereo not given),40% (active)
22,Cc1ccc(NC(=O)Cn2c(=O)n(CCC(=O)NC3CCN(Cc4ccccc4)CC3)c(=O)c3ccccc32)cc1,2.04% (inactive)
23,COC(=O)c1ccc(CNC(=O)C2CCC(=O)N(Cc3ccccn3)C2)cc1 (stereo not given),0.319% (inactive)

row,SMILES,inhibition
1,O=C1C=C(c2cccc(Cl)c2O)C[C@@H](c2ccc(F)cc2)C1,54.2% (active)
2,Cc1cccc(-c2nnc(SCC(=O)O)n2Cc2ccccc2)c1,0.0319% (inactive)
3,Cc1ccc(-c2c(N)nc3ncccn23)cc1,-17.5% (inactive)
4,CCOc1ccc(-c2c(C)n([O-])c3c([n+]2=O)CCCC3)cc1,0.993% (inactive)
5,Cc1ccc(Nc2nc(Cl)c(C=O)s2)cc1,-32.5% (inactive)
6,CCN(CC)c1ccc(S(=O)(=O)N2CCOCC2)cc1NC(=O)CSc1cccc[n+]1[O-],3.85% (inactive)
7,Cc1cc2c(cc1C)NC1(C[C@H]3CCC(=O)N4CC[C@@H](C1)[C@@H]34)C(=NC(C)(C)CC(C)(C)C)N2 (stereo not given in full),2.4% (inactive)
8,CC(CC(=O)C1C(C)C=CCC1(C)C)NNC(N)=O (stereo not given),1.56% (inactive)
9,CC(=O)c1cccc(-c2cnc3c(NC=O)cc(-c4ccc(N(C)C)cc4)cn23)c1,50% (active)
10,CC(=O)NC1(c2cccc(F)c2)CCN(CC(=O)NC(C)C)CC1,-0.563% (inactive)
11,Cc1cccc(NC(=O)c2ccc3c(=O)n(CC4CCCO4)c(=S)[nH]c3c2)c1 (stereo not given),-0.024% (inactive)
12,CCC1OC(c2ccc([N+](=O)[O-])cc2)=Nc2ccccc21 (stereo not given),-7.92% (inactive)
13,CC1CCN(C2=NC(=O)/C(=C/c3cn[nH]c3-c3ccccc3)S2)CC1,-1.05% (inactive)
14,O=C1/C(=C/c2coc3ccc(O)cc3c2=O)SC(=S)N1c1ccccc1,46.8% (active)
15,O=C(Cc1ccc(Cl)cc1)NC(=S)Nc1ccccc1O,0.309% (inactive)
16,O=C1C=C(c2cccc(Cl)c2)C[C@@H](c2ccc(F)cc2)C1,1.33% (inactive)
17,CCOC(=O)/C(=N\Nc1cc(Cl)ccc1Cl)N1CCN(C)CC1,0.895% (inactive)
18,Cc1ccccc1Nc1c(-c2ccccc2)nc2ncccn12,14.2% (inactive)
19,Cc1nn(-c2ccccc2)c(CC(C)(C)C(=O)O)c1C(=O)O,1.05% (inactive)
20,O=C(c1cccs1)N(Cc1cc2ccccc2[nH]c1=O)CC1CCCO1 (stereo not given),0.621% (inactive)
21,CNc1nccc(-c2ccc(Cl)cc2)c1C#N,-1.17% (inactive)
22,COc1ccc(NC(=O)CN(C)C(=O)Cc2coc3cc(C)c(C)cc23)cc1,-6.79% (inactive)
23,O=C(OCC(=O)N1CCCCCC1)c1ccc(Br)c(S(=O)(=O)N2CCOCC2)c1,2.31% (inactive)

row,SMILES,inhibition
1,COCC(C)NC(=O)c1ccc(-n2nc(C(F)(F)F)cc2-c2cccs2)cc1 (stereo not given),-1.75% (inactive)
2,O=C(CCN1C(=O)/C(=C/c2cccs2)SC1=S)NNC(=O)c1cccc(O)c1,72.7% (active)
3,O=C1/C(=C\c2ccc(O)cc2)CCC1CNc1ccc(Cl)cc1 (stereo not given),-58.8% (inactive)
4,FC(F)(F)c1ccc(-n2cn[nH]c2=S)cc1,-0.325% (inactive)
5,C[C@H](C(=O)CC(=O)OC(C)(C)C)[C@H](O)c1ccc(C(F)(F)F)cc1,0.388% (inactive)
6,CN(C)C(=O)c1cccc(-c2cnc3c(NC=O)cc(-c4ccc(C(=O)N5CCOCC5)cc4)cn23)c1,-29.9% (inactive)
7,COc1ccc(C=C2CCC3C(CCCC34OCCO4)C2=O)cc1 (stereo not given),0.924% (inactive)
8,CCOC(=O)CCC(=O)OCC(=O)NC(C)C1CC2CCC1C2 (stereo not given),2.09% (inactive)
9,N/C(=N\OC(=O)N1c2ccccc2Sc2ccccc21)c1ccc(Br)cc1,45.8% (active)
10,Cc1ccc(F)c(NC(=O)CCc2ccccc2)c1,-0.0761% (inactive)
11,O=S1(=O)CCN(C2CCCCCCCCCCC2)CC1,1.39% (inactive)
12,COc1cc(/C=C2\CCCc3c2nc2ccccc2c3C(=O)O)cc(Cl)c1O,54.9% (active)
13,O=[N+]([O-])c1cc(S(=O)(=O)Nc2cccc(Cl)c2)ccc1N=Nc1c(O)[nH]c2ccccc12,7.59% (inactive)
14,CCc1ccc(C(=O)NN=C2CCCCCC2)s1,1.74% (inactive)
15,COC1C(CO)OC(n2cnc3c(=S)nc(N)[nH]c32)C1O (stereo not given),0.119% (inactive)
16,O=C(CNC(=O)N1CC(=O)Nc2ccccc21)Nc1ccc(Br)cc1F,-5.9% (inactive)
17,O=C(c1ccc(-n2cnnn2)cc1)N1CCN(C(c2ccccc2)c2ccccc2)CC1,0.954% (inactive)
18,COc1ccc(N2C(=O)CC(N3CCC(C(N)=O)CC3)C2=O)cc1 (stereo not given),-0.137% (inactive)
19,COc1ccc(-n2nc(C(=O)NCC(=O)N3CCCCCC3)c3ccccc3c2=O)cc1Cl,-0.802% (inactive)
20,CS(=O)(=O)Nc1ccccc1N=C(c1ccccc1)c1ccccc1,1.89% (inactive)
21,CCOC(=O)C1CCN(C(=O)CN2C(=O)c3cccnc3Oc3ccc(C)cc32)CC1,0.924% (inactive)
22,Cc1cc(=O)cc(C)n1-c1ccc(Cl)c(Cl)c1,2.24% (inactive)
23,O=C(O)c1cc(S(=O)(=O)N2CCCCCC2)c(Cl)cc1Cl,-0.414% (inactive)

row,SMILES,inhibition
1,CCOC(=O)N1CCN(CC(=O)c2ccc3c(c2)CCN3)CC1,-2.56% (inactive)
2,CN(C)CCN(Cc1ccccc1)S(=O)(=O)c1csc(C(N)=O)c1,3.33% (inactive)
3,CC(/C=C/C1(O)C(C)CC(=O)CC1(C)C)OC1OC(CO)C(O)C(O)C1O (stereo not given),-6.63% (inactive)
4,CCn1nc(C(=O)NNC(=O)C2CSC3(C)CCC(=O)N23)c2ccccc2c1=O (stereo not given),1.35% (inactive)
5,CCCC1OC23CCCCC2C(C#N)(C#N)C1(C#N)C(=N)O3 (stereo not given),-28.3% (inactive)
6,Nn1c(SCc2ccccc2)nnc1C1CCCCC1,3.72% (inactive)
7,CC(C)c1ccc(S(=O)(=O)N2CCC3(CC2)OCCO3)cc1,-0.675% (inactive)
8,Cc1c(C(=O)NCCN2C(=O)S/C(=C\c3cccs3)C2=O)cccc1[N+](=O)[O-],5.33% (inactive)
9,CCOC(=O)C1CCN(c2ncnc3c2c(-c2ccccc2)cn3-c2ccc(C)cc2)CC1,47.1% (active)
10,CCC1([N+](=O)[O-])COC(c2ccc(C(C)C)cc2)OC1 (stereo not given),2.7% (inactive)
11,Nn1c(Cc2cccc3ccccc23)nnc1SCC(=O)N1CC(=O)Nc2ccccc21,3.32% (inactive)
12,COc1ccc(OC)c(C2C3=C(N=c4s/c(=C\c5cccc(O)c5)c(=O)n42)c2ccccc2CC3)c1 (stereo not given),45.9% (active)
13,COc1ccc(S(=O)(=O)N2CCOC2CNC(=O)C(=O)NCc2ccc(F)cc2)cc1 (stereo not given),0.939% (inactive)
14,Cn1c(-c2sccc2OCc2cccc(C(F)(F)F)c2)n[nH]c1=S,2.98% (inactive)
15,O=C(Nc1ccc(F)cc1F)N1CCCN(CCOc2ccccc2)CC1,-1.95% (inactive)
16,Cc1ccc2c(c1)nnc1nnc(SCC(=O)O)n12,73% (active)
17,Cc1oc2c(F)c(F)c(F)c(F)c2c1S(=O)(=O)Nc1cccc(C(F)(F)F)c1,0.0743% (inactive)
18,CCCNC(=O)c1cc(C2CCCCN2S(=O)(=O)c2ccc(C#N)cc2)on1 (stereo not given),2.5% (inactive)
19,C=CC[C@@H](Cc1ccc(F)cc1)C(=O)OC[C@H]1CCCN1C(=O)[C@H](CC=C)CC(=O)N(CCO)Cc1ccccc1,0.419% (inactive)
20,COc1ccc(N2CCN(C(=O)c3ccc(N4CCCCS4(=O)=O)cc3)CC2)cc1,-2.08% (inactive)
21,O=C1CC[C@@H]2CC3(C[C@@H]4CCN1[C@H]24)Nc1cc([N+](=O)[O-])ccc1NC3=NC1CCCCC1 (stereo not given in full),51% (active)
